This note sets out measurements from ChEMBL document CHEMBL3817843, “Understanding Oxadiazolothiazinone Biological Properties: Negative Inotropic Activity versus Cytochrome P450-Mediated Metabolism” (J Med Chem, 2016).

Activity calls are given as the source filed them. The calls are words filed in the database; no cut-off is given here.

In series [1] the test system is Aorta. In words: Vasorelaxant activity in potassium depolarized guinea pig aorta assessed as inhibition of calcium-induced contraction at 10^-6 M preincubated for 30 mins followed by 10^-5 M verapamil addition. Also noted: scale not given: the % may be the effect or the level left. The format is functional, Cavia porcellus. The procedure, abridged:
(§1)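 K+-depolarized (80 mM) guinea pig aortic strips contracted with calcium. Compound at 1 μM added 30 min before diltiazem, verapamil or nifedipine. Response expressed as percent change from control. Data given as mean ±, Student's t test.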

Series [2] concerns Aorta. In words: Inhibition of nifedipine-induced vasorelaxant activity in potassium depolarized guinea pig aorta assessed as relaxation of calcium-induced contraction at 10^-6 M preincubated for 30 mins followed by nifedipine addition. The format is functional, tissue-based. The note with it: Cavia porcellus. The procedure, abridged:
as §1

Series [3] deals with Left cardiac atrium. In words: Negative inotropic activity in potassium depolarized guinea pig left atrium assessed as reduction in developed tension at 10^-8 M after 30 mins. The note with it: Cavia porcellus. The format is functional.
The test system of series [4] is Left cardiac atrium. In words: Negative inotropic activity in potassium depolarized guinea pig left atrium assessed as reduction in developed tension at 10^-8 M preincubated for 30 mins followed by 10^-6 M verapamil addition. It is filed as functional, Cavia porcellus. More on the design: scale not given: the % may be the effect or the level left.
In series [5] the test system is Liver microsome. In words: Stability in human liver microsomes at 1 uM after 2 to 60 mins by LC-MS analysis in absence of NADPH.
Series [6] deals with Aorta. In words: Vasorelaxant activity in potassium depolarized guinea pig aorta assessed as inhibition of calcium-induced contraction at 10^-8 M preincubated for 30 mins followed by 0.5 uM nifedipine addition. More on the design: scale not given: the % may be the effect or the level left. The format is functional, Cavia porcellus.
Series [7] is filed under the species Rattus norvegicus. In words: Displacement of [3H]Isradipine from LTCC DHP site in Sprague-Dawley rat cardiomyocytes at 100 uM after 20 mins by liquid scintillation counting analysis. It is filed as cell-based. Put shortly:
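Rat cardiomyocytes pooled from at least three animals, stored frozen at −80 °C, 0.15−0.2 mg protein/tube. Incubated in 50 mmol/L Tris-HCl with 1.2 mmol/L MgCl2, pH 7.4, at 37 °C for 20 min with 0.1 nM (+)-[3H]isradipine and unlabeled compound (1 nM to 0.1 mM). Nonspecific binding defined with 0.1 mM isradipine. Filtered through PEI-presoaked GF/B filters; scintillation counting; duplicates.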

Series [8] relates to Left cardiac atrium. In words: Negative inotropic activity against potassium depolarized guinea pig left atrium assessed as decrease in verapamil EC50 at 10^-8 M preincubated for 30 mins followed by verapamil addition relative to control. It is filed as functional, Cavia porcellus. The procedure, abridged: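 Isolated guinea pig left atria, electrically driven at 1 Hz. The pretreatment agent (0.01 μM) was added to the bath 30 min before the L-type calcium channel blocker. Blocker concentration–response curves were then run to obtain the negative inotropic EC50, which was compared with the EC50 for the blocker alone. Data were compared by Student's t test.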

The target of series [9] is Voltage-gated L-type calcium channel (Rattus norvegicus, UniProt P22002+Q02485+P27732). In words: Displacement of [3H]Verapamil from LTCC PAA site in Sprague-Dawley rat cardiomyocytes after 60 mins by liquid scintillation counting analysis. The format is cell-based. Put shortly: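 Frozen pooled cardiomyocytes (at least three animals) resuspended in 50 mmol/L Tris-HCl pH 7.4, 0.15−0.3 mg protein/tube, 25 °C for 60 min. [3H]verapamil 0.5 nM displaced by unlabeled compound (0.1 nM−0.1 mM). Nonspecific binding defined with 0.1 mM verapamil. GF/C filtration, two washes with 20 mmol/L Tris-HCl, liquid scintillation counting, duplicate measurements.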

The target of series [10] is Cytochrome P450 2D6 (Homo sapiens, UniProt P10635). In words: Inhibition of CYP2D6 in human liver microsomes using dextromethorphan as substrate after 10 mins by LC-MS analysis.
Chain of Cytochrome P450 2D6 (P10635 whole entry): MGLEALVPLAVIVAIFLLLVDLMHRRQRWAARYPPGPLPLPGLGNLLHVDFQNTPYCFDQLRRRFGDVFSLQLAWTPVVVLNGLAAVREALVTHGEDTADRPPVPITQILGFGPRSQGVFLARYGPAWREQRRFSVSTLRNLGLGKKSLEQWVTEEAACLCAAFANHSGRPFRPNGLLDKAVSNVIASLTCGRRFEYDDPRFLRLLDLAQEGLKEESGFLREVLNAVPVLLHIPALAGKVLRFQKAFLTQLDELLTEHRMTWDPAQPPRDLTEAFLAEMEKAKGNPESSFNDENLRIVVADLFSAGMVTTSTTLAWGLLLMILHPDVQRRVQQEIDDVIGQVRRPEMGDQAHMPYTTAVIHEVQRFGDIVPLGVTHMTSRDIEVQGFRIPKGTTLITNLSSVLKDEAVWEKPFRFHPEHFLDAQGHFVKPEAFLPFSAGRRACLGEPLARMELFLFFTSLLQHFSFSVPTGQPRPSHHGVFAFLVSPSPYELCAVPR
For series [11], the system named is Aorta. In words: Vasorelaxant activity in potassium depolarized guinea pig aorta assessed as inhibition of calcium-induced contraction at 10^-6 M preincubated for 30 mins followed by 50 uM diltiazem addition. More on the design: scale not given: the % may be the effect or the level left. It is filed as functional, Cavia porcellus. Put shortly: as §1
Series [12] in a line: in vitro. The settings on record: human, liver microsomes.

On to `CCOC1(c2ccc(Br)cc2)SC=C(C)n2c1noc2=O` (stereo not drawn), for which the Activity was 36% in series [1], 95% in series [4], 10% in [6] and 18% in [11]. The inhibition result in [2] is “Active”. Moreover, in series [3], the result was inactive. Moreover, the Stability result in series [5] is “Stable”. The compound further returned an inhibition in series [7] of 40%. For the same compound, in series [8], the “fold change (FC)” value came to 12. The IC50 in [9] was 18.3 µM; in series [10], 4.1 µM. Further, the “inhibition (INH)” value in [9] (rat, 1 h) is given as “Dose-dependent effect”. For the same compound, in series [12], the intrinsic clearance (microsomal CLint) at 1 µM turned out to be 53 µL/min/mg.
